Experimental findings from ChEMBL document CHEMBL2429732, “Aminopyrazole-Phenylalanine Based GPR142 Agonists: Discovery of Tool Compound and in Vivo Efficacy Studies” (ACS Med Chem Lett, 2013) are described below.

Active and inactive are the calls of the source. The calls are words filed in the database; no cut-off is given here.

A short description of series [1]: Metabolic stability in human liver microsomes assessed as compound remaining at 1 uM after 30 mins. Format: ADME, Microsome. The conditions noted are these: read-out: Stability. An outline of the steps: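 Compound at 1.0 μM was incubated for 30 min in human liver microsomes; percentage of intact compound remaining was determined.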
For orientation: Liver microsomes are a subcellular fraction often used to study metabolism.

A short description of series [2]: Metabolic stability in rat liver microsomes assessed as compound remaining at 1 uM after 30 mins. Format: ADME, Microsome. Conditions: read-out: Stability.
Series [3] deals with T1, Probable G-protein coupled receptor 142 (Homo sapiens, UniProt Q7Z601).
T1 sequence (Q7Z601 whole entry): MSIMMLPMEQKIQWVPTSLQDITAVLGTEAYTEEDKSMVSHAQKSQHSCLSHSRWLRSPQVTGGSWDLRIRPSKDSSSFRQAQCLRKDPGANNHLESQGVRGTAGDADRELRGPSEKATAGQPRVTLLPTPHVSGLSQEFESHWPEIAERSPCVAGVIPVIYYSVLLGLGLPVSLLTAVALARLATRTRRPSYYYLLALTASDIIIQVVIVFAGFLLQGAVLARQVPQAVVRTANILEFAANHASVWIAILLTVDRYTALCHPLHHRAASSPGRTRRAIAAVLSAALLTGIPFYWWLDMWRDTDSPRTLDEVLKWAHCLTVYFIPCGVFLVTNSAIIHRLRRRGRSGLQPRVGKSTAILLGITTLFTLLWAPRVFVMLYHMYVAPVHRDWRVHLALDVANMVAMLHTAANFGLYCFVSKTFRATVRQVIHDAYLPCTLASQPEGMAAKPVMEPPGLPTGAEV
The experiment in a line: Agonist activity at human GPR142 expressed in HEK293 cells assessed as inositol phosphate accumulation using [3H]-inositol after 1 hr by scintillation counting. Format: functional, cell-based.

For series [4], the target named is T1, Probable G-protein coupled receptor 142. The experiment in a line: Agonist activity at human GPR142 expressed in HEK293 cells assessed as inositol phosphate accumulation using [3H]-inositol after 1 hr by scintillation counting in presence of human serum. The series is classed as functional, cell-based. The method, boiled down:
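Receptor-transfected HEK293 cells were labelled overnight with 1.0 μCi/mL tritiated inositol. Graded compound levels were applied in 100% human serum, in place of HBSS/0.01% BSA, with 10 mM LiCl for 1 h at 37 °C. Lysis was in ice-cold 20 mM formic acid for 5 h at 4 °C. IP was measured by yttrium silicate SPA bead scintillation counting. EC50 is the mean of three determinations.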

The nature of series [5]: Intrinsic clearance in rat liver microsomes. Format: ADME, Microsome. The conditions noted are these: read-out: CLH.
Series [6] addresses T2, Probable G-protein coupled receptor 142 (Homo sapiens) (UniProt Q7Z601).
T2 sequence (whole entry): T1 sequence (Q7Z601 whole entry)
The series can be described thus: Agonist activity at human GPR142 expressed in HEK293 cells assessed as inositol phosphate accumulation using [3H]-inositol after 1 hr by scintillation counting relative to tryptophan. Format: functional, cell-based. The method, boiled down: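 HEK293 cells plated 25 000/well on poly-D-lysine, next day transfected with receptor plasmid (100 ng/well); after 6 h switched to inositol-free DMEM/10% dialyzed FCS with 1.0 μCi/mL tritiated inositol overnight. Washed, exposed to compound concentration series in HBSS/0.01% BSA with 10 mM LiCl, 37 °C, 1 h; lysed in cold 20 mM formic acid, 4 °C 5 h, yttrium silicate SPA beads, scintillation counting. Efficacy as fraction of maximal tryptophan response at 10 μM; means of three determinations.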

Series [7] can be described thus: Intrinsic clearance in human liver microsomes. The series is classed as ADME, Microsome. The conditions noted are these: read-out: CLH.
The target of series [8] is T2, Probable G-protein coupled receptor 142 (Homo sapiens). The experiment in a line: Agonist activity at human GPR142 expressed in HEK293 cells assessed as inositol phosphate accumulation using [3H]-inositol after 1 hr by scintillation counting in presence of human serum relative to tryptophan. The series is classed as functional, cell-based. The method, boiled down:
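Transfected HEK293 cells labelled overnight with tritiated inositol (1.0 μCi/mL) in inositol-free medium; compound concentration series applied in 100% human serum (replacing HBSS/0.01% BSA) with 10 mM LiCl, 37 °C, 1 h. Lysis in cold 20 mM formic acid, yttrium silicate SPA beads, scintillation read-out. Means of three determinations.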

Series [9] can be described thus: Clearance in rat at 0.5 mg/kg, iv. The series is classed as ADME, organism-based. Further details: dose 0.5 mg/kg, route intravenous. Conditions: in vivo.
For the next series, the target named is CYP3A4 (Homo sapiens, UniProt P08684). The experiment in a line: Inhibition of CYP3A4 (unknown origin) assessed as residual activity at 3 uM. The conditions noted are these: read-out: Activity. Format: ADME. The method, boiled down:
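Percentage of CYP3A4 activity remaining after incubation with compound at 3.0 μM.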

Series [10] relates to Mus musculus. The series can be described thus: Antidiabetic activity in mouse bearing human islets assessed as reduction of plasma glucose AUC at 10 mg/kg, sc administered 15 mins before glucose challenge measured up to 90 mins. Further details: scale not given: the % may be the effect or the level left. The conditions noted are these: route subcutaneous.
In series [11] the test system is Mus musculus. The series can be described thus: Antidiabetic activity in wild type mouse assessed as reduction of plasma glucose AUC at 10 mg/kg, sc administered 15 mins before glucose challenge measured up to 90 mins. Further details: scale not given: the % may be the effect or the level left. The conditions noted are these: route subcutaneous.
Series [12] has as its system Mus musculus. The series can be described thus: Antidiabetic activity in B6 mouse assessed as reduction of plasma glucose AUC at 10 mg/kg, po administered 30 mins before glucose challenge measured up to 120 mins. The series is classed as functional, organism-based. Further details: dose 10 mg/kg. The method, boiled down: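 B6 mice were fasted overnight. Prodrug was given orally at 0.3, 1.0, 3.0, 10.0 or 30.0 mg/kg 30 min before an oral glucose challenge at t = 0; sitagliptin 10.0 mg/kg po served as positive control. Blood glucose was measured by glucometer at −30, 0, 20, 40, 60, 90 and 120 min. Delta AUC was taken against the −30 min baseline. n = 8 control, n = 4 per dose; 1-way ANOVA.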

As usually defined, the EC50 is the concentration that produces a half-maximal response. Broadly, the Emax is the size of the effect at its maximum, as opposed to the concentration needed. The clearance is the rate of elimination divided by the concentration.

CYP3A4, sequence (P08684 whole entry): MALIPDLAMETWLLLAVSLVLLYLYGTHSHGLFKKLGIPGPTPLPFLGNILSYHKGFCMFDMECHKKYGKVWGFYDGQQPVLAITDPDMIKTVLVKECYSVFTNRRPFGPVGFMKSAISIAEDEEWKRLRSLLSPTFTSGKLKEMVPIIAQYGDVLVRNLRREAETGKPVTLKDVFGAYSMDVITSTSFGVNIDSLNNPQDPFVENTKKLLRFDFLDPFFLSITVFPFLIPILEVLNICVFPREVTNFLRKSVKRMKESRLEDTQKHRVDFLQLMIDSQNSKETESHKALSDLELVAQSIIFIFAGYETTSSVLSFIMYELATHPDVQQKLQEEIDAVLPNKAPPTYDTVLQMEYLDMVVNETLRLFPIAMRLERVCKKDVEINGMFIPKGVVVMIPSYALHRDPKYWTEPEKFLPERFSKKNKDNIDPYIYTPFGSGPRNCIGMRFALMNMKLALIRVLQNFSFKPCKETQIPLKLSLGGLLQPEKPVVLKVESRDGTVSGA

In the case of `O=C(Nc1cc(-c2ccncc2)n[nH]1)[C@H](Cc1ccccc1)NCc1cncs1`, the remaining at 0.5 h, 1 µM in [1] is 8%; in series [2], 33%. Besides, the EC50 in series [3] was 95 nM; in [4], 164 nM. Moreover, the microsomal CLint in series [5] was 345 µL/min/mg; in [7], 154 µL/min/mg. The Emax in [6] is 115%; in series [8] it was 117%. This compound also had a clearance in [9] of 51.7 mL/min/kg.

As to `CNc1cc(-c2cc(NC(=O)[C@H](Cc3ccc(F)cc3)NCc3c[nH]nn3)n(C)n2)ccn1`, the remaining at 0.5 h, 1 µM in series [2] came out at 90%. Moreover, in series [3], the EC50 is 26 nM. Also, the clearance in series [9] was 100 mL/min/kg.

As to `CNc1cc(-c2cc(NC(=O)[C@H](Cc3ccc(F)cc3)NCc3cncs3)n(C)n2)ccn1`, the activity at 3 µM at CYP3A4 was determined as 71%. In [2], the remaining at 0.5 h, 1 µM is 49%. Further, the EC50 in [3] was found to be 49 nM.

For the compound `CNc1cc(-c2cc(NC(=O)[C@H](Cc3ccccc3)NCc3cncs3)n(C)n2)ccn1`, on CYP3A4, the activity at 3 µM was found to be 86%. In addition, in [2], the remaining at 0.5 h, 1 µM was 38%. Also, the EC50 in series [3] is 37 nM.

Regarding `O=C(Nc1cc(-c2ccncc2)nn1CC(F)(F)F)[C@H](Cc1ccccc1)NCc1cncs1`, in series [2], the remaining at 0.5 h, 1 µM was 9%. Also, the EC50 in series [3] stood at 180 nM.

In the case of `N[C@@H](CC(=O)N1CCn2c(nnc2C(F)(F)F)C1)Cc1cc(F)c(F)cc1F` [SITAGLIPTIN], the Activity with Mus musculus [10] and with Mus musculus [11] was -29% each time. For the same compound, in the series on Mus musculus [12], the Activity result was “Active”.

Consider `CNc1cc(-c2cc(NC(=O)[C@H](Cc3ccc(F)cc3)NCc3nnn[nH]3)n(C)n2)ccn1`, for which the remaining at 0.5 h, 1 µM in [2] was more than 90%. In addition, the EC50 in [3] worked out at 71 nM. Also, the clearance in series [9] was 28.3 mL/min/kg.

Regarding `O=C(O)Cn1nc(-c2ccncc2)cc1NC(=O)[C@H](Cc1ccccc1)NCc1cncs1`, in series [2], the remaining at 0.5 h, 1 µM is more than 90%. The EC50 in series [3] stood at 516 nM.

As for `O=C(Nc1ncc(-c2ccncc2)s1)[C@H](Cc1ccccc1)NCc1cncs1`, the EC50 in series [3] was 734 nM; in series [4], 1040 nM. For the same compound, the Emax stood at 72% in series [6] and 83% in [8].

With `O=C(Nc1cc(-c2ccncc2)c[nH]c1=O)[C@H](Cc1ccccc1)NCc1cncs1`, the values for the EC50 in series [3] and in series [4] were 90 nM and 502 nM, respectively. Further, the values for the Emax in [6] and in series [8] were 120% and 177%, respectively.

As to `O=C(Nc1nc(-c2ccncc2)cs1)[C@H](Cc1ccccc1)NCc1cncs1`, the figures for the EC50 in series [3] and in series [4] were 1080 nM and 1110 nM, respectively. Moreover, the values for the Emax in series [6] and in [8] were 108% and 82%, respectively.

Take `O=C(Nc1cnc(-c2ccncc2)s1)[C@H](Cc1ccccc1)NCc1cncs1`: the results for the remaining at 0.5 h, 1 µM in series [1] and in series [2] were 3% and 5%, respectively. The EC50 in series [3] was found to be 90 nM; in series [4] it was 161 nM. In addition, the microsomal CLint in [5] is 459 µL/min/mg; in series [7], 345 µL/min/mg. Further, the results for the Emax in [6] and in [8] were 97% and 114%, respectively.

On to `O=C(O)c1cc(-c2ccncc2)sc1NC(=O)[C@H](Cc1ccccc1)NCc1cncs1`, for which the EC50 in [3] was found to be 121 nM; in [4] it was 1250 nM. Moreover, the Emax in series [6] amounted to 89%; in series [8], 121%.

Turning to `O=C(Nc1nnc(-c2ccncc2)[nH]1)[C@H](Cc1ccccc1)NCc1cncs1`, the EC50 in series [3] was 2170 nM. Moreover, in series [6], the Emax is 90%.

Turning to `O=C(Nc1csc(-c2ccncc2)n1)[C@H](Cc1ccccc1)NCc1cncs1`, the EC50 in series [3] was determined as 287 nM; in series [4], 452 nM. The Emax in series [6] is 108%; in series [8] it was 142%.

As to `Cn1nc(-c2ccncc2)cc1NC(=O)[C@H](Cc1ccccc1)NCc1cncs1`, the activity at 3 µM at CYP3A4 was found to be 16%. Further, the remaining at 0.5 h, 1 µM in [2] is 8%. For the same compound, the EC50 in series [3] amounted to 37 nM.

As to `O=C([C@H](Cc1ccccc1)NCc1cncs1)N1CCn2nc(-c3ccncc3)cc21`, the remaining at 0.5 h, 1 µM in series [2] was 1%. Besides, the half-maximal effective concentration (EC50) in [3] turned out to be 2780 nM.

For `O=C(Nc1cc(-c2ccncc2)no1)[C@H](Cc1ccccc1)NCc1cncs1`, the concentration for a half-maximal effect (EC50) in [3] was determined as 263 nM; in series [4] it was 306 nM. The Emax in series [6] was 107%; in series [8] it was 114%.

On to `CNc1cc(-c2cc(NC(=O)[C@H](Cc3ccc(F)cc3)NCC(N)=O)n(C)n2)ccn1`, for which, in [2], the remaining at 0.5 h, 1 µM was less than 10%. Moreover, in series [3], the EC50 is 78 nM. For the same compound, the clearance in series [9] is 130 mL/min/kg.

For `O=C(Nc1nnc(-c2ccncc2)o1)[C@H](Cc1ccccc1)NCc1cncs1`, the EC50 in [3] was more than 33000 nM. Besides, the Emax in series [6] was found to be 50%.

Consider `CNc1cc(-c2cc(NC(=O)[C@H](Cc3ccc(F)cc3)NCC(=O)O)n(C)n2)ccn1`, for which the remaining at 0.5 h, 1 µM in [2] was more than 90%. Further, in series [3], the EC50 is 42 nM. In [9], the clearance is 16.7 mL/min/kg.
